Rev-RRE block – HIV-1 Rev-RRE binding inhibitors, primary screen, biochemical, FRET, protein-RNA interaction | inhibition, % at 8 µM | hit rate 0.79% among 97,000 | Rev peptide-RRE RNA binding;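 active = inhibition above the screen-wide mean plus 3 SD, cut at about 35% in these data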;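 also: 0% = median DMSO wells and 100% = median Neomycin B control wells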
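Material: labelled RRE RNA duplex and labelled Rev peptide / Buffer or medium: HEPES pH 7.5 salt buffer with EDTA / Compound dosing: single point, 8 µM final nominal compound concentration / Benchmarks: DMSO low control, neomycin B high control / Timing: 5 min preincubation and 15 min binding, 25 °C / Technique: FRET fluorescence readout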
PLK1 inh – human PLK1 kinase inhibitors, primary screen, biochemical, TR-FRET | Serine/threonine-protein kinase PLK1 (Homo sapiens), P53350 | recombinant PLK1 kinase, TR-FRET peptide phosphorylation | inhibition, % at 10 µM | hit rate 0.53% among 97,000 | AID 619, 2007;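 active = inhibition of 50% or more in the single-concentration screen; inactive = inhibition below 50%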;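 also: 0% = DMSO max control and 100% = H-89 dihydrochloride min control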
EphB4 antag – EphB4-ephrin-B2 interaction antagonists, primary screen, biochemical, TNYL-RAW peptide probe, fluorescence polarization; Ephrin type-B receptor 4 (Homo sapiens), P54760; EphB4 LBD / TNYL-RAW-Alexa532 peptide; inhibition, % at 7 µM; hit rate 0.15% among 97,000;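 active = inhibition above the screen-wide mean inhibition plus 3 SD, cut at about 15% in these data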;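 also: 0% = DMSO wells and 100% = excess unlabeled TNYL-RAW peptide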
PLK1 PBD inh – Plk1 polo box domain binding inhibitors, primary screen, biochemical, fluorescence polarization | inhibition, %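 (tested at about 20 µM)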 | Plk1 PBD phosphopeptide binding | hit rate 0.13% among 97,000; in the data active = inhibition above about 34%, passing the limit was not always enough
FAK blocker – FAK kinase inhibitors, primary screen, biochemical; Focal adhesion kinase 1 (Homo sapiens), Q05397; biochemical FAK kinase activity assay; inhibition, %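 (tested at 7 µM)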; hit rate 0.84% among 97,000; AID 727, 2007; in the data active = inhibition above about 19%;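 also: 0% = DMSO and 100% = reference compound high control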
DAT uptake mod – changed hDAT dopamine uptake under cocaine IC80, either direction, primary screen, cocaine antagonist project, cell-based, LLC-PK1 hDAT, [14C]-dopamine uptake, MLSMR. Sodium-dependent dopamine transporter (Homo sapiens), Q01959. B-score at 10 µM. hit rate 1.3% among 110,000. LLC-PK1 hDAT cells, [14C]-dopamine uptake with cocaine IC80; actives deviate in either direction;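 active = Z score or B-score, a plate-position-corrected score, falls beyond the plate's 99.7% confidence bounds, in either direction; inactive = both scores lie inside the 99.7% bounds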;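 also: scored against the spread of the other compound wells on the same plate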
* marks the source's active call; other numbers are inactive results; [ ] = another dose, or the depositor's remark. Most compounds without a hit are left out; they make up all but 3.2% or so of the library.

Results for CCOC(=O)C1=C(O)/C(=C/c2ccc(-c3ccccc3C(=O)O)o2)SC1=Nc1ccc(C)cc1 ?
PLK1 inh: -9

What do the screens show for `CC(C)N1CC(O)=C(c2nc3ccccc3c(=O)[nH]2)C1=N`?
Rev-RRE block: 2; PLK1 inh: -10; EphB4 antag: -1; PLK1 PBD inh: 6; FAK blocker: 3; DAT uptake mod: 1.3*

How did Cc1cc(C)c(C)c(S(=O)(=O)Nc2ccc(OCC(=O)O)cc2)c1C do in these assays?
Rev-RRE block: 9; PLK1 inh: -12; EphB4 antag: 13; PLK1 PBD inh: -3; FAK blocker: 1; DAT uptake mod: 1.1

Results for O=C(Nc1nc2ccccc2s1)c1ccc(Cl)s1 ?
Rev-RRE block: 0; PLK1 inh: -12; EphB4 antag: 0; PLK1 PBD inh: 22; FAK blocker: -6; DAT uptake mod: 1.6

How did C=CCOC(=O)C1=C[C@@H](c2ccc(Br)cc2)C[C@@H](OCc2ccc(CO)cc2)O1 do in these assays?
DAT uptake mod: -0.82

What do the screens show for `CC(=O)Nc1ccc(S(=O)(=O)N2CCc3ccccc3C2)cc1`?
Rev-RRE block: 2; PLK1 inh: -7; EphB4 antag: 5; PLK1 PBD inh: -8; FAK blocker: 1; DAT uptake mod: -8.8*

How did COc1ccc2[nH]c(=O)c(CN(C3CCCCC3)C(c3nnnn3Cc3ccco3)C(C)C)cc2c1 (stereo unspecified) do in these assays?
Rev-RRE block: 43*; PLK1 inh: -8; EphB4 antag: 6; PLK1 PBD inh: 23; FAK blocker: 12

What do the screens show for `CC1=C(C(=O)OCC(Br)(Br)Br)C(c2cccc([N+](=O)[O-])c2)NC(=O)N1CCCC(=O)O` (stereo unspecified)?
DAT uptake mod: -0.2

How did OCCSc1nc2ccccc2n1CCOc1ccccc1 do in these assays?
Rev-RRE block: 11; PLK1 inh: -4; EphB4 antag: -6; PLK1 PBD inh: 28; FAK blocker: -1; DAT uptake mod: 0.82

How did CCCN1Cc2cccc(C(=O)Nc3ccc(CC)cc3)c2C1=O do in these assays?
Rev-RRE block: 19; PLK1 inh: -2; EphB4 antag: 4; PLK1 PBD inh: -10; FAK blocker: 0; DAT uptake mod: -0.14

Results for CC(C)(C)c1csc(NC(=O)c2ccc(Cl)s2)n1 ?
Rev-RRE block: 13; PLK1 inh: -5; EphB4 antag: 3; PLK1 PBD inh: 2; FAK blocker: 4; DAT uptake mod: -2.6*

What do the screens show for `Cc1cc(S(=O)(=O)N(Cc2ccc3c(c2)OCO3)CC2CCCO2)ccc1-n1cnnn1` (stereo unspecified)?
Rev-RRE block: 4; PLK1 inh: -12; EphB4 antag: 0; PLK1 PBD inh: 12; FAK blocker: 1; DAT uptake mod: 1.4

How did O=C(c1cccc(Cl)c1)N1CCC(=O)N(C(CO)Cc2ccccc2)CC1 (stereo unspecified) do in these assays?
DAT uptake mod: -0.05

What do the screens show for `N#CC1=C(Nc2ccccc2)SC=C(c2ccc(Br)cc2)N=C1N1CCOCC1`?
Rev-RRE block: 0; PLK1 inh: -10; EphB4 antag: 11; PLK1 PBD inh: -30; FAK blocker: 1; DAT uptake mod: -6.2*

Results for Cc1cc2ncn(C(=O)c3c(-c4ccccc4)noc3C)c2cc1C ?
Rev-RRE block: 12; PLK1 inh: -10; EphB4 antag: 0; PLK1 PBD inh: 4; FAK blocker: 6; DAT uptake mod: -2.3*

What do the screens show for `CCN1CCN(Cc2nc3c(c(=O)n(C)c(=O)n3C)n2CCc2ccccc2)CC1`?
DAT uptake mod: -3*

Results for Cc1ccc(C)c(N2CCN(C(=O)CC3Sc4ccccc4NC3=O)CC2)c1 (stereo unspecified) ?
Rev-RRE block: 3; PLK1 inh: -9; EphB4 antag: -9; PLK1 PBD inh: -30; FAK blocker: 0; DAT uptake mod: 3.4*

Results for CCOC(=O)N1CCN(C(=S)NCCOC)CC1 ?
Rev-RRE block: 5; PLK1 inh: -11; EphB4 antag: -9; PLK1 PBD inh: -3; FAK blocker: 0; DAT uptake mod: -0.5

What do the screens show for `O=C1C2C3CC(C(Br)C3Br)C2C(=O)N1c1ccccn1` (stereo unspecified)?
Rev-RRE block: 3; PLK1 inh: -11; EphB4 antag: -9; PLK1 PBD inh: 23; FAK blocker: -1; DAT uptake mod: -7.9*

What do the screens show for `CCOc1ccccc1NC(=O)c1ccc(Cl)c(NC(=O)CC(c2ccccc2)c2ccccc2)c1`?
Rev-RRE block: 14; PLK1 inh: -6; EphB4 antag: 1; PLK1 PBD inh: -13; FAK blocker: 2; DAT uptake mod: -0.81

What do the screens show for `Cc1ccc(C2C(C#N)=C(N)Oc3c2sc2ccccc32)o1` (stereo unspecified)?
Rev-RRE block: 94*[fluorescence artefact?]; PLK1 inh: -3; EphB4 antag: -11; PLK1 PBD inh: -122; FAK blocker: 7; DAT uptake mod: 0.87

How did O=C(Nc1ccc(F)cc1)C1CCC(N2C(=O)c3ccccc3C2=O)CC1 (stereo unspecified) do in these assays?
Rev-RRE block: 8; PLK1 inh: -4; EphB4 antag: -7; PLK1 PBD inh: -2; FAK blocker: 0; DAT uptake mod: -0.6

What do the screens show for `COc1ccc2nc(N3CCCC3)c(C#N)cc2c1`?
Rev-RRE block: 47*; PLK1 inh: -19; EphB4 antag: 7; PLK1 PBD inh: -32; FAK blocker: 4; DAT uptake mod: 1.5

How did C=CCn1c(=O)c(C(=O)Nc2cccnc2)c(O)c2ccccc21 do in these assays?
Rev-RRE block: 1; PLK1 inh: -12; EphB4 antag: -1; PLK1 PBD inh: -3; FAK blocker: 23*; DAT uptake mod: 0.035

How did COc1ccc(-c2cc(C(=O)NCc3cccnc3)no2)cc1 do in these assays?
Rev-RRE block: -1; PLK1 inh: -13; EphB4 antag: -4; PLK1 PBD inh: 13; FAK blocker: 0; DAT uptake mod: 1

Results for COC(=O)C1=C(C(=O)OC)SC2(S1)C(C(=O)OC)=C(C(=O)OC)SC1=C2c2cc(C)ccc2NC1(C)C ?
Rev-RRE block: -2; PLK1 inh: 43; EphB4 antag: 1; PLK1 PBD inh: -14; FAK blocker: 2; DAT uptake mod: 0.83

Results for CCCN1CC=C2C(C#N)=C(N)C(C#N)(C#N)C(c3cccc(OC)c3OC)C2C1 (stereo unspecified) ?
DAT uptake mod: 0.0026

Results for COc1ccccc1NC(=O)Cn1cnc2sc(C(=O)NCc3ccco3)c(C)c2c1=O ?
Rev-RRE block: 14; PLK1 inh: 7; EphB4 antag: 2; PLK1 PBD inh: 1; FAK blocker: 0; DAT uptake mod: 1.9*

What do the screens show for `N=C1/C(=C/c2cccs2)C(=O)N=C2SN=C(SCc3ccccc3)N12`?
Rev-RRE block: 4; PLK1 inh: -3; EphB4 antag: -5; PLK1 PBD inh: -13; FAK blocker: -4; DAT uptake mod: -0.92
